One assay has as its target T1, TLR7 (Homo sapiens, UniProt Q9NYK1).
T1 sequence (Q9NYK1 27-1049): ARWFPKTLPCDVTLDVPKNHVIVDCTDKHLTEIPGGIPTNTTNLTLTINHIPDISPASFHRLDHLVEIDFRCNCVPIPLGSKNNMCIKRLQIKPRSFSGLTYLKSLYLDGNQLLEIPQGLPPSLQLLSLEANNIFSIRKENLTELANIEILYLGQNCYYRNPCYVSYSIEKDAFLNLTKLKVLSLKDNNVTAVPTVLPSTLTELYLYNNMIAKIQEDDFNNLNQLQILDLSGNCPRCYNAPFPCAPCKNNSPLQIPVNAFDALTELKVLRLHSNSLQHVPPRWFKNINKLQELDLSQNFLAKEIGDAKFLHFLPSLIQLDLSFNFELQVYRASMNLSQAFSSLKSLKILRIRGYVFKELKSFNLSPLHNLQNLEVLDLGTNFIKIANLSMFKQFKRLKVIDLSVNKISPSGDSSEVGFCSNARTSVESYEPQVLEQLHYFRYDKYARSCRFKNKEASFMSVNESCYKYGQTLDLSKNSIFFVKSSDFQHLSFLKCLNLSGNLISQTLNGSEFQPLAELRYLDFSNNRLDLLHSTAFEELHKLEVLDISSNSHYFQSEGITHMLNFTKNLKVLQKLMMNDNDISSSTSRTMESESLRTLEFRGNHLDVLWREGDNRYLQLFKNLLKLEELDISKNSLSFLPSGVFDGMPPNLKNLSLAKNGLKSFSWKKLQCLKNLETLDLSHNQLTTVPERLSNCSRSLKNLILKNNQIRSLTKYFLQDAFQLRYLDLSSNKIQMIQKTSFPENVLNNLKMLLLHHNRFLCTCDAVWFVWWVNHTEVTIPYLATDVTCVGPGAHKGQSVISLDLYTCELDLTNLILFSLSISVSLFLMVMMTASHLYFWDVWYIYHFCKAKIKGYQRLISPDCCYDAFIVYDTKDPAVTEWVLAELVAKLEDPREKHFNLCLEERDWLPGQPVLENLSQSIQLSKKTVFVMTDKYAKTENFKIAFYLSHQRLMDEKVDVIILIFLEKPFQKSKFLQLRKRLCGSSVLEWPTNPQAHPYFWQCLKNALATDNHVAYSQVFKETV
Kind of assay: TLR7 antagonism reporter gene assay. Type of assay: cell-based. The method in brief: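 HEK-Blue-7 cells (HEK293 stably expressing TLR7 plus NF-κB/AP-1-driven secreted alkaline phosphatase reporter) were kept in selection medium with zeocin and normocin and grown to confluency. They were stimulated with gardiquimod at 1 μg/mL, or 250 ng/mL for Schild analysis, with serially diluted test compound (top 250 μM) added concurrently. After overnight incubation, supernatant sAP was read with chromogen at 620 nm. Replicates were duplicate or quadruplicate.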
(In general: Reporter assays use an easily measured gene product as a stand-in for the process of interest.)

For a further assay, the target named is T2, TLR8 (Homo sapiens, UniProt Q9NR97).
T2 sequence (Q9NR97 27-1041): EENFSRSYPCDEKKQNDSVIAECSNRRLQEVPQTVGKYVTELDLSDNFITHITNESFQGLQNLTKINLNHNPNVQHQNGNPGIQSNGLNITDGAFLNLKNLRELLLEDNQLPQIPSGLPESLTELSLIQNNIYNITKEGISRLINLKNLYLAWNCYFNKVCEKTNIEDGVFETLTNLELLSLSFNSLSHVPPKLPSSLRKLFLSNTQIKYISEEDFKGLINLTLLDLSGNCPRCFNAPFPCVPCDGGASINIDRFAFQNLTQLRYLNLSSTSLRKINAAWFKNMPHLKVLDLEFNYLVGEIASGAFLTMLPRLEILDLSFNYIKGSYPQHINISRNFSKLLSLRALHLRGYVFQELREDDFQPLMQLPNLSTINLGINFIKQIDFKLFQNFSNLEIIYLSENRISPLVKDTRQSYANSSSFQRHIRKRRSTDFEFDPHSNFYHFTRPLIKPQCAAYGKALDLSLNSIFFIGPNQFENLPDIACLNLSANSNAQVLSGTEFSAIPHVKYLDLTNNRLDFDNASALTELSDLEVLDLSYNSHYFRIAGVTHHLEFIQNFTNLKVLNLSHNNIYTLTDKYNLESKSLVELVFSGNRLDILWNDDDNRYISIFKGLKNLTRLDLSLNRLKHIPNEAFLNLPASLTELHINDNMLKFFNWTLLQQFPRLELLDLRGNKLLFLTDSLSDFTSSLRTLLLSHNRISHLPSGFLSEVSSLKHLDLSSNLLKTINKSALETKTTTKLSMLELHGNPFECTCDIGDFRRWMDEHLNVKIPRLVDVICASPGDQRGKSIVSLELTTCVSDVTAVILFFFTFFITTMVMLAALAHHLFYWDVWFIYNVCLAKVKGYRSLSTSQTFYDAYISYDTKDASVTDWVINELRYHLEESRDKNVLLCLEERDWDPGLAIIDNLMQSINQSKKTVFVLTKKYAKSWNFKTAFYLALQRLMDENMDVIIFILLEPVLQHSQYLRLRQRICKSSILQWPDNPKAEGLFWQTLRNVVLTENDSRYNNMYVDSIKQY
Description: TLR8 antagonism reporter gene assay. It is filed as cell-based.

Consider nine compounds from article PMC3114175 (Bioorganic & medicinal chemistry, 2011).

SMILES strings stand for the structures. pIC50: −log10 of the molar value.

What is called pIC50 is the IC50 on a negative log10 scale, so that one unit is a factor of ten. Take `CC(C)(O)Cn1c(C2CCCCC2)nc2c3ccccc3ncc21` [Compound 4c]: the pIC50 on TLR7 was below 3.60.
`CCCCCCCCCc1nc2c3ccccc3ncc2n1C` [Compound 8d]: at TLR7, the “TLR7-inhibitory activity” value is on record as “low micromolar TLR7-inhibitory activity”.
Compound `CC(C)(O)Cn1c(-c2ccccc2)nc2c3ccccc3ncc21` [Compound 4b, 2-methyl-1-(2-phenyl-3H-imidazo[4,5-c]quinolin-3-yl)propan-2-ol] gave a pIC50 against TLR7 below 3.60.
On to `C#CCn1c(CCCCCCCCC)nc2c3ccccc3ncc21` [Compound 7d], for which, at TLR7, the “TLR7-inhibitory activity” value is reported as “low micromolar TLR7-inhibitory activity”.
As for `CCNCc1nc2c3ccccc3nc(NC(=O)c3ccccc3)c2n1CC(C)(C)O` [Compound 11, N-(2-((ethylamino)methyl)-3-(2-hydroxy-2-methylpropyl)-3H-imidazo[4,5-c]quinolin-4-yl)benzamide], on TLR7, the pIC50 is below 3.60.
For `COc1ccc(Cn2c(-c3ccccc3)nc3c4ccccc4[n+](Cc4ccc(OC)cc4)cc32)cc1` [Compound 12, 3,5-bis(4-methoxybenzyl)-2-phenyl-3H-imidazo[4,5-c]quinolin-5-ium], the “Mode of inhibition by Schild analyses” value on TLR7 (agonist gardiquimod 1 μg/mL and 250 ng/mL) is recorded as “competitive”.
In the case of `COc1ccc(Cn2c(-c3ccccc3)nc3c4ccccc4ncc32)cc1` [Compound 5b, 3-(4-methoxybenzyl)-2-phenyl-3H-imidazo[4,5-c]quinoline], the pIC50 against TLR8 and at TLR7 was below 3.60 throughout.
Take `CCNCc1nc2c3ccccc3ncc2n1CCCO` [Compound 6a, 3-(2-((ethylamino)methyl)-3H-imidazo[4,5-c]quinolin-3-yl)propan-1-ol]: the pIC50 on TLR8 and at TLR7 was below 3.60 throughout.
`CCNCc1nc2c3ccccc3[n+]([O-])cc2n1CC(C)(C)O` [Compound 10, 2-((ethylamino)methyl)-3-(2-hydroxy-2-methylpropyl)-3H-imidazo[4,5-c]quinoline 5-oxide]: the pIC50 at TLR7 was below 3.60.
